# Measurements reported in PMC9128166 (Cancer Science, 2022).
# Values joined by “and” are separate entries in the source; they are usually repeats but may differ in a detail not shown here. Equal values may be shown once. “Also recorded” adds a separate entry of the source. Read-outs that look alike come from different tables or passages of the source.
# What was measured:
# [1] = cited from earlier work
# [2] = Parsaclisib exposure and patient disposition; format: in vivo, Japanese patients
# In short: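 Safety population: all enrolled patients given ≥1 dose. Regimen was 10 or 20 mg QD for 8 weeks, then QW, until progression, death, unacceptable toxicity or consent withdrawal. AEs were graded by NCI CTCAE v4.03. Treatment duration (d) = last dose − first dose + 1. QW-period duration (wk) = ceiling[(last dose − first QW dose + 1)/7]. Interruptions and reductions were tallied by dosing period.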
# [3] = test system: relapsed or refractory marginal zone lymphoma; assay: Investigator-assessed response; format: in vivo, Japanese patients
# In short: (§1)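 Investigator-assessed response by Lugano criteria in the full analysis set (all treated patients). Patients received 10 or 20 mg QD orally for 8 weeks, then the same dose QW. CT, FDG-PET or PET-CT was chosen by subtype, using the same technique as at screening. Scans ran every 8 weeks through week 24, every 12 weeks through week 96, then every 24 weeks until progression.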
# [4] = test system: plasma proteins associated with PI3Kδ inhibition; assay: Plasma proteomic pharmacodynamic biomarkers; format: in vivo, Japanese patients
# [5] = Plasma pharmacokinetics of parsaclisib, cycle 1 day 15; format: in vivo, Japanese patients; conditions: for Vd/F: Vz/F
# [6] = Urine pharmacokinetics of parsaclisib, cycle 1 day 15; format: in vivo, Japanese patients
# [7] = Dose-limiting toxicity / MTD, 3 + 3 dose escalation and expansion; format: in vivo, Japanese patients
# In short: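 Oral test compound in Japanese patients: once daily for 8 weeks, then the same dose weekly; starting dose 10 mg QD. Patients were hospitalised for the 28-day DLT period. DLTs were graded by NCI CTCAE v4.03. MTD was one level below the dose with DLT in ≥2 of 6 patients, with 3 added patients to confirm.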
# [8] = test system: relapsed or refractory diffuse large B‐cell lymphoma; assay: Investigator-assessed response; format: in vivo, Japanese patients
# In short: as §1
# [9] = format: in vivo, Japanese patients
# [10] = test system: relapsed or refractory follicular lymphoma; assay: Investigator-assessed response; format: in vivo, Japanese patients
# In short: as §1
# [11] = test system: phospho‐AKT; conditions: read-out: calculated in vitro IC90 for phospho‐AKT inhibition; measure of PI3K pathway pharmacodynamic activity; ref not given; cited from earlier work
# [12] = previous studies, patients with NHL
# [13] = two responders with MZL, individual values
# [14] = 10 mg QD, cycle 1 day 15, n 3, mean ± SD
# [15] = 20 mg QD, cycle 1 day 15, n 11, mean ± SD
# [16] = Any postbaseline abnormality, N = 17
# [17] = Worst grade postbaseline Grade 3, N = 17
# [18] = Worst grade postbaseline Grade 4, N = 17
# [19] = among 16 patients with grade 0 at baseline
compound,measurement,setting,value
CCOc1c([C@H](C)n2nc(C)c3c(N)ncnc32)cc(Cl)c(F)c1[C@@H]1CNC(=O)C1 [parsaclisib],decreases in neutrophil count to grade 3 or 4,"[1]; previous studies, patients with FL or MZL",13–14%
same,ALT elevation,[1]; [12],13–26%
same,AST elevation,[1]; [12],17–23%
same,cough (TEAE),[1]; primarily Western populations,17–22%
same,nausea (TEAE),[1]; primarily Western populations,14–26%
same,pyrexia (TEAE),[1]; primarily Western populations,13–17%
same,rash (TEAE),[1]; primarily Western populations,14–22%
same,diarrhea (TEAE),"[1]; prior studies, primarily Western populations",20–44%
same,Patients with dose interruption,[2]; 10 mg QD + 10 mg QW (n = 3),2 (66.7) n (%)
same,Patients with dose reduction,[2]; 10 mg QD + 10 mg QW (n = 3),1 (33.3) n (%)
same,Patients with dose interruption,[2]; 20 mg QD + 20 mg QW (n = 14),8 (57.1) n (%)
same,Patients with dose reduction,[2]; 20 mg QD + 20 mg QW (n = 14),4 (28.6) n (%)
same,patients who discontinued treatment due to AEs / TEAEs,"[2]; 2 of 17 patients (varicella zoster infection, pyrexia)",11.8%
same,patients requiring a dose reduction,[2]; 5 of 17 patients,29.4%
same,patients remaining on study treatment at data cut‐off,[2]; 6 of 17 patients,35.3%
same,patients requiring a dose interruption during the treatment period,[2]; 10 of 17 patients,58.8%
same,Patients with dose interruption,[2]; Total (N = 17),10 (58.8) n (%)
same,Patients with dose reduction,[2]; Total (N = 17),5 (29.4) n (%)
same,"BOR, CMR/CR",[3]; MZL (n = 2),0 (0.0) n (%)
same,"BOR, NMR/SD",[3]; MZL (n = 2),0 (0.0) n (%)
same,"BOR, PMD/PD",[3]; MZL (n = 2),0 (0.0) n (%)
same,"BOR, PMR/PR",[3]; MZL (n = 2),2 (100) n (%)
same,Objective response,[3]; MZL (n = 2),2 (100.0) n (%)
same,"BOR, Not assessed","[3]; MZL (n = 2), no postbaseline response data available",0 (0.0) n (%)
same,ORR,"[3]; MZL, 2 of 2 patients",100%
same,observed PFS,[3]; [13],16.7 months and 22.0 months
same,observed response duration,[3]; [13],14.8 months and 16.8 months
same,parsaclisib‐responsive proteins after transition to QW dosing,"[4]; 10 mg or 20 mg QW, weeks 12 and 24",reverted partially or completely to baseline expression levels
same,plasma proteins significantly changed following 4 weeks or 8 weeks of QD parsaclisib dosing,"[4]; FL and MZL (n = 11), approximately 1000 proteins analysed",23 plasma proteins
same,Accumulation ratio,[5]; [14],"1.4 ± 0.2 (1.4, 17.1)"
same,CLss/F,[5]; [14],"1.8 ± 0.6 (1.75, 30.9) L/h"
same,Cmin,[5]; [14],"227 ± 83.2 nM and 227 ± 83.2 (215, 36.6) nM"
same,Tmax,"[5]; 10 mg QD, cycle 1 day 15, n 3, median (range)",1.0 (0.5–2.0) h
same,Accumulation ratio,[5]; [15],"1.2 ± 0.1 (1.2, 11.3)"
same,CLss/F,[5]; [15],"2.3 ± 0.75 (2.2, 32.9) L/h"
same,Cmin,[5]; [15],"303 ± 155 nM and 303 ± 155 (271, 51.0) nM"
same,CLss/F,"[5]; Total (10 and 20 mg QD), cycle 1 day 15, n 14, mean ± SD","2.2 ± 0.7 L/h and 2.2 ± 0.7 (2.1, 32.8) L/h"
same,AUC,"[5]; human, plasma, oral, 10 mg",12.5 µM·h
same,Cmax,"[5]; human, plasma, oral, 10 mg",1440 ± 502 nM
same,Tmax,"[5]; human, plasma, oral, 10 mg, Tmax, 10 mg QD, cycle 1 day 15, n 3, median (range)",0.97 h
same,Vd/F,"[5]; human, plasma, oral, 10 mg, 10 mg QD, cycle 1 day 15, n 3, mean ± SD",31.3 ± 9.8 L
same,half-life,"[5]; human, plasma, oral, 10 mg, t½, 10 mg QD, cycle 1 day 15, n 3, mean ± SD",12.6 ± 4.6 h
same,AUC,"[5]; human, plasma, oral, 20 mg",20.5 µM·h
same,Cmax,"[5]; human, plasma, oral, 20 mg",2630 ± 530 nM
same,Tmax,"[5]; human, plasma, oral, 20 mg, Tmax, 20 mg QD, cycle 1 day 15, n 11, median (range)",0.55 h
same,Vd/F,"[5]; human, plasma, oral, 20 mg, 20 mg QD, cycle 1 day 15, n 11, mean ± SD",31.1 ± 10.2 L
same,half-life,"[5]; human, plasma, oral, 20 mg, t½, 20 mg QD, cycle 1 day 15, n 11, mean ± SD",9.8 ± 2.8 h
same,half-life,"[5]; human, plasma, oral, steady‐state geometric mean t½, overall, dose‐independent",9.9 h
same,"Fe,0-8h (unchanged parsaclisib recovered in urine)","[6]; Total, cycle 1 day 15, n 14, mean ± SD (text: mean (range))",12.1 (5.4–20.4) %
same,CL renal,"[6]; human, urine, oral",6.67 mL/min
same,MTD,[7]; 20 mg QD for 8 weeks followed by 20 mg QW,not considered to have exceeded the MTD; also recorded: the criteria for MTD was not exceeded
same,DLTs during dose expansion,"[7]; 20‐mg dose level, QD schedule",grade 3 febrile neutropenia on day 28 and grade 4 neutropenia on day 14 (each in 1 patient); also recorded: two DLTs occurred in one patient each
same,DLTs during the 28‐day DLT observation period,"[7]; dose‐escalation phase, 10‐mg (n = 3) or 20‐mg (n = 3) dose level",No DLTs
same,"BOR, CMR/CR",[8]; DLBCL (n = 6),0 (0.0) n (%)
same,"BOR, NMR/SD",[8]; DLBCL (n = 6),1 (16.7) n (%)
same,"BOR, PMD/PD",[8]; DLBCL (n = 6),3 (50.0) n (%)
same,"BOR, PMR/PR",[8]; DLBCL (n = 6),1 (16.7) n (%)
same,Objective response,[8]; DLBCL (n = 6),1 (16.7) n (%)
same,"BOR, Not assessed","[8]; DLBCL (n = 6), no postbaseline response data available",1 (16.7) n (%)
same,ORR,"[8]; DLBCL, 1 of 6 patients (partial response)",16.7%
same,observed PFS,[8]; one responder with DLBCL,13.8 months
same,observed response duration,[8]; one responder with DLBCL,12.2 months
same,treatment‐emergent new or worsening decreased neutrophils to grade 3 or 4,"[9]; 5 of 17 patients, all during first 8 weeks",29.4%
same,Alanine aminotransferase (increased),[9]; [16],7 (41.2) n (%)
same,Albumin (decreased),[9]; [16],9 (52.9) n (%)
same,Alkaline phosphatase (increased),[9]; [16],7 (41.2) n (%)
same,Aspartate aminotransferase (increased),[9]; [16],7 (41.2) n (%)
same,Calcium (decreased),[9]; [16],8 (47.1) n (%)
same,Creatinine (increased),[9]; [16],17 (100.0) n (%)
same,Leukocytes (decreased),[9]; [16],9 (52.9) n (%)
same,Neutrophils (decreased),[9]; [16],12 (70.6) n (%)
same,Platelets (decreased),[9]; [16],7 (41.2) n (%)
same,Potassium (increased),[9]; [16],5 (29.4) n (%)
same,Sodium (decreased),[9]; [16],5 (29.4) n (%)
same,Alanine aminotransferase (increased),[9]; [17],0 (0.0) n (%)
same,Albumin (decreased),[9]; [17],0 (0.0) n (%)
same,Alkaline phosphatase (increased),[9]; [17],0 (0.0) n (%)
same,Aspartate aminotransferase (increased),[9]; [17],0 (0.0) n (%)
same,Calcium (decreased),[9]; [17],0 (0.0) n (%)
same,Creatinine (increased),[9]; [17],0 (0.0) n (%)
same,Leukocytes (decreased),[9]; [17],0 (0.0) n (%)
same,Neutrophils (decreased),[9]; [17],4 (23.5) n (%)
same,Platelets (decreased),[9]; [17],0 (0.0) n (%)
same,Potassium (increased),[9]; [17],0 (0.0) n (%)
same,Sodium (decreased),[9]; [17],0 (0.0) n (%)
same,Alanine aminotransferase (increased),[9]; [18],0 (0.0) n (%)
same,Albumin (decreased),[9]; [18],0 (0.0) n (%)
same,Alkaline phosphatase (increased),[9]; [18],0 (0.0) n (%)
same,Aspartate aminotransferase (increased),[9]; [18],0 (0.0) n (%)
same,Calcium (decreased),[9]; [18],0 (0.0) n (%)
same,Creatinine (increased),[9]; [18],0 (0.0) n (%)
same,Leukocytes (decreased),[9]; [18],0 (0.0) n (%)
same,Neutrophils (decreased),[9]; [18],1 (5.9) n (%)
same,Platelets (decreased),[9]; [18],0 (0.0) n (%)
same,Potassium (increased),[9]; [18],0 (0.0) n (%)
same,Sodium (decreased),[9]; [18],0 (0.0) n (%)
same,"shifts to increased ALT, grade 1",[9]; [19],5 patients
same,"shifts to increased ALT, grade 2",[9]; [19],2 patients
same,"shifts to increased AST, grade 1",[9]; [19],7 patients
same,treatment‐emergent elevations of ALT or AST to grade 3 or 4,"[9]; human, in vivo",No treatment‐emergent worsening in aminotransferase elevations to grade 3 or 4; also recorded: no treatment‐emergent elevations of ALT or AST to grade 3 or 4
same,elevation in ALT,[9]; shifts to grade 1 or 2,41.2%
same,elevation in AST,[9]; shifts to grade 1 or 2,41.2%
same,"BOR, CMR/CR",[10]; FL (n = 9),2 (22.2) n (%)
same,"BOR, NMR/SD",[10]; FL (n = 9),0 (0.0) n (%)
same,"BOR, PMD/PD",[10]; FL (n = 9),0 (0.0) n (%)
same,"BOR, PMR/PR",[10]; FL (n = 9),7 (77.8) n (%)
same,Objective response,[10]; FL (n = 9),9 (100.0) n (%)
same,"BOR, Not assessed","[10]; FL (n = 9), no postbaseline response data available",0 (0.0) n (%)
same,complete response,"[10]; FL, 2 of 9 patients",22.2%
same,ORR,"[10]; FL, 9 of 9 patients",100%
same,observed PFS,[10]; nine responders with FL,1.9–17.5 months
same,IC90,[11],40 nM
